A short description of experiment [1]: reducers of endogenous Her2 protein level, primary screen, SKBR3 breast tumor cells, AlphaScreen, ATP viability (AID 461;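 active = Her2 level under about 52% in both replicate screens, with viability over 70% of control, limit read from the data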;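 for Her2 level: lower value means less Her2 protein in the cells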;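 for viability: percent of carrier control wells set as 100% viability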). The settings on record: 18-24 h, measured here: SKBR3 viability, ATP luminescence, at 10 µM. In general terms: In Alpha technology, singlet oxygen from a donor bead excites a nearby acceptor bead.
The target in experiment [2] is Receptor tyrosine-protein kinase erbB-2 (Homo sapiens) (UniProt P04626). The experiment is described as above. The settings on record: 18-24 h, at 10 µM, stronger effect = lower value.
Experiment [3] can be described thus: SK-BR-3 cell growth inhibitors, pilot screen, 24 h, human (AID 572;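 active = viability at or below 10% of carrier control in both of two separate runs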;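 note: compound exposure lasted between 18 and 24 h rather than exactly 24 h; 100% = carrier-treated control wells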). The settings on record: SK-BR-3 viability, CellTiter-Glo luminescence, at 10 µM, stronger effect = lower value. (ATP-based viability assays read luminescence as a measure of living cells.)
Experiment [4] can be described thus: HUVEC growth inhibition – cell-based, human, primary screen (AID 575;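 active = viability at or below 30% in both replicate assays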;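 note: 100% = median of untreated cell wells with 0.1% DMSO on each plate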). Particulars: HUVEC proliferation, CellTiter-Glo luminescence, 72 h; at 10 µM; stronger effect = lower value. In a few lines:
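Assay system: primary human umbilical vein endothelial cells / Buffer or medium: endothelial basal medium with 2% FBS plus growth supplements / Compound dosing: one dose, 10 µM final, 0.1% DMSO / Timing: 72 h treatment at 37 °C / Signal: CTG luminescence / Benchmarks: 32 DMSO-only cell-control wells (high), 32 MePR drug-control wells (low) per plate / Plate: collagen-coated 384-well format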

Experiment [5] can be described thus: growth inhibitors of H69AR lung tumor, primary screen, human, duplicate replicates (AID 580).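 Note: 100% = mean luminescence of untreated wells and 0% = no signal.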 The settings on record: H69AR lung tumor cells viability, ATP luminescence, 72 h; at 10 µM; stronger effect = lower value.
The nature of experiment [6]: reversal of MRP1-mediated doxorubicin resistance, pilot screen, H69AR cells, doxorubicin co-treatment (AID 601;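 active = viability loss from added drug above about 55%, and viability with drug at most 40%, in both replicates, limit read from the data, passing the limit was not always enough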). Particulars: CellTiter-Glo, 72 h, at 10 µM; for differential viability (reversal): stronger effect = higher value.
Experiment [7] can be described thus: 384-well plate pilot, post-Golgi transport modulator project, inhibition of yeast transport mutant growth (AID 636; in the data active = inhibition above about 31%). The settings on record: absorbance 615 nm, about 18 h, stronger effect = higher value.
Experiment [8] in a line: growth suppression of yeast trafficking mutant, preliminary HTS, modulators of trafficking downstream of Golgi apparatus project, 1536-format plate, OD 615 nm (AID 637; in the data active = inhibition above about 30%). Particulars: yeast transport mutant growth, absorbance 615 nm, 18 h; stronger effect = higher value.
Setting [9] is: H69AR cells + 2 uM doxorubicin, measured here: viability with 2 uM doxorubicin, stronger effect = lower value.
Setting [10] is: H69AR cells, compound alone cytotoxicity.

Structures are written as SMILES. Active and inactive are the calls of the source.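 Rule for the calls, unless noted: active = viability at or under a set limit in both replicates, limit being median viability minus 3 SD (cut at about 48% in these data, passing the limit was not always enough); inconclusive = at or under the limit in just one replicate; inactive = at or above the limit in both replicates.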

Receptor tyrosine-protein kinase erbB-2 (Homo sapiens), sequence (P04626 whole entry, looked up): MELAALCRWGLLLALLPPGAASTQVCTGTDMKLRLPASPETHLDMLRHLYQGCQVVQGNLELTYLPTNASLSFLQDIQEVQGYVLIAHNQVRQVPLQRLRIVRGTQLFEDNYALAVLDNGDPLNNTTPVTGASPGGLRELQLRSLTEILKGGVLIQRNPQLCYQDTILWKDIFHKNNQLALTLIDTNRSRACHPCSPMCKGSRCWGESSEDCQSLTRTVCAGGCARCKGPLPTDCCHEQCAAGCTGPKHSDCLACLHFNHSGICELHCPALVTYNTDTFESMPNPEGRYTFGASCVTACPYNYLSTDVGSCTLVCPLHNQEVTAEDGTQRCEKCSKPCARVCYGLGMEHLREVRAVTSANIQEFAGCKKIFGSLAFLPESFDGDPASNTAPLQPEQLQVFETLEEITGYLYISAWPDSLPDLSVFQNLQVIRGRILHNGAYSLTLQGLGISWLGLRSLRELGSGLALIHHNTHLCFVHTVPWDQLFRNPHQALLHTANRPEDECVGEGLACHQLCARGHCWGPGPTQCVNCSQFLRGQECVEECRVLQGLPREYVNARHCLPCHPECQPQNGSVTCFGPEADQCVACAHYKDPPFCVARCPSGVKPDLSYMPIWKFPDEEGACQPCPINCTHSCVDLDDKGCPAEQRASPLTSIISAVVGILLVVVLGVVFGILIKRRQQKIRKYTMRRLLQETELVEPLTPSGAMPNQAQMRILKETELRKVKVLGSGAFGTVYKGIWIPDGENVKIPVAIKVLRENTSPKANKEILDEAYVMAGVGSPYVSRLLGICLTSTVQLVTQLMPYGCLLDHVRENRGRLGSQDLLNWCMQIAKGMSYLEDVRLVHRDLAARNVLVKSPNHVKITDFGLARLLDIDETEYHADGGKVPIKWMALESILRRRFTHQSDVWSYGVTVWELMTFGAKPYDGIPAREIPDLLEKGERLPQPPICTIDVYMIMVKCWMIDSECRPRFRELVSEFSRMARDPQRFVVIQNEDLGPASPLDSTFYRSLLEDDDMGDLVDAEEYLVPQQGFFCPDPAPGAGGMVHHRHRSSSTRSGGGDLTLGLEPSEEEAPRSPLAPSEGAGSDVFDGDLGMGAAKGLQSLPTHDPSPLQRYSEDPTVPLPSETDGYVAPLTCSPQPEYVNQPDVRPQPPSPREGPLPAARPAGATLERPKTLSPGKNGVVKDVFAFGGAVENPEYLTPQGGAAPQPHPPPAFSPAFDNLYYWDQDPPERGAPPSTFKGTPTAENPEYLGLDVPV

For the molecule `CCCCN(C)CCCNC(=O)CC1Oc2ccccc2NC1=O` (stereo not given), the viability in experiment [1] was 86.5%; in experiment [3] it was 86.5% (inactive); in experiment [4], 104% (inactive); in experiment [5] it was 93.4% (inactive); in experiment [6] (setting [9]) it was 100%; in experiment [6] (setting [10]) it was 93.4%. Besides, in experiment [2], the Her2 level was 91.5% (inactive). The differential viability (reversal) in experiment [6] (H69AR cells + 2 uM doxorubicin) was -7.03% (inactive). Also, the inhibition in experiment [7] is -4.53% (inactive); in experiment [8], 2.95% (inactive).
Take `c1ccc2nc(-c3nc4ccccc4[nH]3)ccc2c1`: the viability was 104% in experiment [1]; 104% (inactive) in experiment [3]; 55.2% (inactive) in experiment [4]; 66.6% (inactive) in experiment [5]; 70.6% in experiment [6] (setting [9]); 66.6% in experiment [6] (setting [10]). Further, the Her2 level in experiment [2] is 74% (inactive). For the same molecule, the differential viability (reversal) in experiment [6] (H69AR cells + 2 uM doxorubicin) was -3.97% (inactive). In addition, the values for the inhibition in experiment [7] and in experiment [8] were 0% (inactive) and -1.64% (inactive), respectively.
Take `Cn1c(=O)c2c(nc(CN3CCCCC3)n2CCc2ccccc2)n(C)c1=O`: the viability in experiment [1] was 87%; in experiment [3], 87% (inactive); in experiment [4], 111% (inactive); in experiment [5], 91.9% (inactive); in experiment [6] (setting [9]), 93.9%; in experiment [6] (setting [10]) it was 91.9%. For the same molecule, the Her2 level in experiment [2] is 107% (inactive). The differential viability (reversal) in experiment [6] (H69AR cells + 2 uM doxorubicin) was -1.94% (inactive). The results for the inhibition in experiment [7] and in experiment [8] were 2.27% (inactive) and 13.8% (inactive), respectively.
On to `c1ccc(-c2nn3c(Cn4nnc5ccccc54)nnc3s2)nc1`, for which the viability in experiment [1] is 102%; in experiment [3], 102% (inactive); in experiment [4] it was 75.6% (inactive); in experiment [5], 101% (inactive); in experiment [6] (setting [9]) it was 91.5%; in experiment [6] (setting [10]) it was 101%. Moreover, in experiment [2], the Her2 level is 114% (inactive). The differential viability (reversal) in experiment [6] (H69AR cells + 2 uM doxorubicin) is 9.54% (inactive). Also, the inhibition in experiment [7] was -2.89% (inactive); in experiment [8], -2.67% (inactive).
On to `CCOC(=O)C1CCCN(C(=O)c2ccc3c(=O)n(CCOC)c(=S)[nH]c3c2)C1` (stereo not given), for which the viability in experiment [1] is 94%; in experiment [3], 94% (inactive); in experiment [4] it was 80.6% (inactive); in experiment [5], 88.6% (inactive); in experiment [6] (setting [9]) it was 77.1%; in experiment [6] (setting [10]) it was 88.6%. In experiment [2], the Her2 level is 83% (inactive). Besides, the differential viability (reversal) in experiment [6] (H69AR cells + 2 uM doxorubicin) is 11.5% (inactive). Moreover, the results for the inhibition in experiment [7] and in experiment [8] were -4.8% (inactive) and -0.33% (inactive), respectively.
For the molecule `CC(=O)C1=C(O)C(=O)N(Cc2cccnc2)C1c1ccccc1` (stereo not given), the viability was 101% in experiment [1]; 101% (inactive) in experiment [3]; 97.8% (inactive) in experiment [4]; 105% (inactive) in experiment [5]; 95.3% in experiment [6] (setting [9]); 105% in experiment [6] (setting [10]). Besides, the Her2 level in experiment [2] is 114% (inactive). In addition, in experiment [6] (H69AR cells + 2 uM doxorubicin), the differential viability (reversal) is 10% (inactive). Also, the inhibition in experiment [7] is -6.13% (inactive); in experiment [8] it was -1.77% (inactive).
Turning to `CCCn1c(O)c(CN2CCCC(C)C2)c(C)c(C#N)c1=O` (stereo not given), the viability in experiment [1] is 102%; in experiment [3] it was 102% (inactive); in experiment [4] it was 86.8% (inactive); in experiment [5] it was 107% (inactive); in experiment [6] (setting [9]) it was 92.2%; in experiment [6] (setting [10]), 107%. Moreover, the Her2 level in experiment [2] was 87.5% (inactive). Also, the differential viability (reversal) in experiment [6] (H69AR cells + 2 uM doxorubicin) is 15.3% (inactive). For the same molecule, the figures for the inhibition in experiment [7] and in experiment [8] were -5.87% (inactive) and 5.32% (inactive), respectively.
Turning to `CCOC(=O)N1CCN(c2c(N3CCc4ccccc4C3)c(=O)c2=O)CC1`, the viability in experiment [1] is 87%; in experiment [3] it was 87% (inactive); in experiment [4], 99.9% (inactive); in experiment [5] it was 91.7% (inactive); in experiment [6] (setting [9]), 85.4%; in experiment [6] (setting [10]) it was 91.7%. Also, the Her2 level in experiment [2] was 86% (inactive). Moreover, the differential viability (reversal) in experiment [6] (H69AR cells + 2 uM doxorubicin) was 6.33% (inactive). In addition, the inhibition is -2% (inactive) in experiment [7] and -3.11% (inactive) in experiment [8].
`COc1ccc(-n2nnc3c(=O)n(C/C=C/c4ccccc4)cnc32)cc1`: the viability in experiment [1] is 116%; in experiment [3], 116% (inactive); in experiment [4], 105% (inactive); in experiment [5], 86.1% (inactive); in experiment [6] (setting [9]), 77.1%; in experiment [6] (setting [10]) it was 86.1%. Moreover, the Her2 level in experiment [2] is 100% (inactive). Further, in experiment [6] (H69AR cells + 2 uM doxorubicin), the differential viability (reversal) was 8.94% (inactive). Also, the inhibition was -6.62% (inactive) in experiment [7] and 1.33% (inactive) in experiment [8].
As for `CCOc1ccccc1OCC(=O)Nc1nnc(COC)s1`, the viability in experiment [1] was 89%; in experiment [3] it was 89% (inactive); in experiment [4], 99.5% (inactive); in experiment [5], 91.8% (inactive); in experiment [6] (setting [9]), 93.3%; in experiment [6] (setting [10]), 91.8%. Besides, in experiment [2], the Her2 level was 103% (inactive). Also, in experiment [6] (H69AR cells + 2 uM doxorubicin), the differential viability (reversal) is -1.57% (inactive). Also, the inhibition in experiment [7] was -2.8% (inactive); in experiment [8], 10.7% (inactive).
As for `Cc1cc(C)n2cc(CSCc3ccco3)nc2n1`, the viability in experiment [1] is 97%; in experiment [3], 97% (inactive); in experiment [4], 113% (inactive); in experiment [5], 95.2% (inactive); in experiment [6] (setting [9]), 86.4%; in experiment [6] (setting [10]), 95.2%. For the same molecule, the Her2 level in experiment [2] is 83% (inactive). In addition, the differential viability (reversal) in experiment [6] (H69AR cells + 2 uM doxorubicin) is 8.73% (inactive). Besides, the inhibition in experiment [7] is -7.16% (inactive); in experiment [8], 0.83% (inactive).
For the molecule `c1ccc(-n2nnnc2OCCOc2nnnn2-c2ccccc2)cc1`, the viability in experiment [1] is 92%; in experiment [3], 92% (inactive); in experiment [4] it was 82.2% (inactive); in experiment [5] it was 80.4% (inactive); in experiment [6] (setting [9]), 86.5%; in experiment [6] (setting [10]), 80.4%. Moreover, the Her2 level in experiment [2] was 106% (inactive). Besides, the differential viability (reversal) in experiment [6] (H69AR cells + 2 uM doxorubicin) is -6.12% (inactive). In addition, the inhibition in experiment [7] was -2.24% (inactive); in experiment [8], 9.18% (inactive).
On to `CCOC(=O)N1CCN(C(=O)C2CC(=O)N(Cc3ccc(OC)cc3)C2)CC1` (stereo not given), for which the viability in experiment [1] was 96.5%; in experiment [3] it was 96.5% (inactive); in experiment [4], 112% (inactive); in experiment [5], 93.3% (inactive); in experiment [6] (setting [9]), 96.8%; in experiment [6] (setting [10]), 93.3%. For the same molecule, in experiment [2], the Her2 level was 91% (inactive). Also, the differential viability (reversal) in experiment [6] (H69AR cells + 2 uM doxorubicin) was -3.47% (inactive). The inhibition in experiment [7] is -4.34% (inactive); in experiment [8] it was -1.45% (inactive).
For the molecule `CCOC(=O)c1ccc(NC2OC(=O)c3ccccc32)cc1` (stereo not given), the viability in experiment [1] was 106%; in experiment [3] it was 106% (inactive); in experiment [4], 77.4% (inactive); in experiment [5], 91.9% (inactive); in experiment [6] (setting [9]) it was 95.8%; in experiment [6] (setting [10]) it was 91.9%. Further, the Her2 level in experiment [2] was 93% (inactive). Besides, the differential viability (reversal) in experiment [6] (H69AR cells + 2 uM doxorubicin) was -3.92% (inactive). Besides, the inhibition is -6.89% (inactive) in experiment [7] and 6.17% (inactive) in experiment [8].

Broadly, the viability is a read-out of living cells in per cent, often relative to untreated cells. In general, inhibition refers to the drop in the measured response relative to a control, in per cent.

For the origin of these results see PubChem BioAssay.
